# Measured values: ChEMBL document CHEMBL4680134, “Structural optimization of natural product nordihydroguaretic acid to discover novel analogues as AcrB inhibitors” (Eur J Med Chem, 2020)
# Activity calls are given as the source filed them. No cut-off for these calls is given here.
# Experiments:
# [1] = target: T1, Multidrug efflux pump subunit AcrB (Escherichia coli (strain K12)) (UniProt P31224); test: Inhibition of AcrB in Escherichia coli BW25113 assessed as potentiation of erythromycin induced antibacterial activity by measuring erythromycin MIC at 64 ug/ml measured after 18 hrs by checkerboard titration method (reference value: 64 ug/ml); conditions: dose 64.0 µg/ml
# T1 sequence (whole entry): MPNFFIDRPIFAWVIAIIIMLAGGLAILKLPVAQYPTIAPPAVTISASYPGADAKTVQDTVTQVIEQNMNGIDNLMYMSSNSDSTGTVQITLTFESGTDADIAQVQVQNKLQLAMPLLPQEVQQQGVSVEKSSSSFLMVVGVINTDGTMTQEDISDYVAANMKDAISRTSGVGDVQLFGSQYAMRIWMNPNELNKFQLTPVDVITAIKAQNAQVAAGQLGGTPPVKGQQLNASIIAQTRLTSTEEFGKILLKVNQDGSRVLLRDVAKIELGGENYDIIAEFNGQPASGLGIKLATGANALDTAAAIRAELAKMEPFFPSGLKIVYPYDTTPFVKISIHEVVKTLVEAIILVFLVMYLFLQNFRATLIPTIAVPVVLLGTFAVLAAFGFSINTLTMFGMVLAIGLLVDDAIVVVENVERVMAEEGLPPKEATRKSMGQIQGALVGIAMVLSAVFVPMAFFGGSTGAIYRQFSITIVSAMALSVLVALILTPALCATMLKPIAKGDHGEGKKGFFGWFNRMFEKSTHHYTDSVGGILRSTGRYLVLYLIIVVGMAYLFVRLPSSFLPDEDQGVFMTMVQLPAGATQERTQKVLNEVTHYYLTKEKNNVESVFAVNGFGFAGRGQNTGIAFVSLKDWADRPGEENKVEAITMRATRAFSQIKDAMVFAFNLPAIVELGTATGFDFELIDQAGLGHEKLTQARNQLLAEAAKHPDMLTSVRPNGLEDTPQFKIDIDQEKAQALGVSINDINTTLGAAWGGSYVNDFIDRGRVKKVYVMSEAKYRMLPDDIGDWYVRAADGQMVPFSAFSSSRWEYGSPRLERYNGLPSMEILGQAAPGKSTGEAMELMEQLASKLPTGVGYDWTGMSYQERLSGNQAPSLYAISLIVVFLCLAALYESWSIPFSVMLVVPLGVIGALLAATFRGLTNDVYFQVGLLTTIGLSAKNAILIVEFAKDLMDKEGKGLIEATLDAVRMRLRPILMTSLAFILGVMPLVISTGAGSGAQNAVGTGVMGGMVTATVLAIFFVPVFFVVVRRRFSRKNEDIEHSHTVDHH
# [2] = target: T1, Multidrug efflux pump subunit AcrB (Escherichia coli (strain K12)); test: Inhibition of AcrB in Escherichia coli BW25113 assessed as potentiation of levofloxacin induced antibacterial activity by measuring levofloxacin MIC at 8 ug/ml measured after 18 hrs by checkerboard titration method (reference value: 0.06 ug/ml); conditions: dose 8.0 µg/ml
# [3] = target: T1, Multidrug efflux pump subunit AcrB (Escherichia coli (strain K12)); test: Inhibition of AcrB in Escherichia coli BW25113 assessed as potentiation of erythromycin induced antibacterial activity by measuring erythromycin MIC at 16 ug/ml measured after 18 hrs by checkerboard titration method (reference value: 64 ug/ml); conditions: dose 16.0 µg/ml
# [4] = target: T1, Multidrug efflux pump subunit AcrB (Escherichia coli (strain K12)); test: Inhibition of AcrB in Escherichia coli BW25113 assessed as potentiation of tetraphenylphosphonium induced antibacterial activity by measuring tetraphenylphosphonium MIC at 16 ug/ml measured after 18 hrs by checkerboard titration method (reference value: 1024 ug/ml); conditions: dose 16.0 µg/ml
# [5] = target: T1, Multidrug efflux pump subunit AcrB (Escherichia coli (strain K12)); test: Inhibition of AcrB in Escherichia coli BW25113 assessed as potentiation of chloramphenicol induced antibacterial activity by measuring chloramphenicol MIC at 64 ug/ml measured after 18 hrs by checkerboard titration method (reference value: 8 ug/ml); conditions: dose 64.0 µg/ml
# [6] = target: T1, Multidrug efflux pump subunit AcrB (Escherichia coli (strain K12)); test: Inhibition of AcrB in Escherichia coli BW25113 assessed as potentiation of levofloxacin induced antibacterial activity by measuring levofloxacin MIC at 32 ug/ml measured after 18 hrs by checkerboard titration method (reference value: 0.06 ug/ml); conditions: dose 32.0 µg/ml
# [7] = target: T1, Multidrug efflux pump subunit AcrB (Escherichia coli (strain K12)); test: Inhibition of AcrB in Escherichia coli BW25113 assessed as potentiation of chloramphenicol induced antibacterial activity by measuring chloramphenicol MIC at 32 ug/ml measured after 18 hrs by checkerboard titration method (reference value: 8 ug/ml); conditions: dose 32.0 µg/ml
# [8] = target: T1, Multidrug efflux pump subunit AcrB (Escherichia coli (strain K12)); test: Inhibition of AcrB in Escherichia coli BW25113 assessed as potentiation of tetraphenylphosphonium induced antibacterial activity by measuring tetraphenylphosphonium MIC at 8 ug/ml measured after 18 hrs by checkerboard titration method (reference value: 1024 ug/ml); conditions: dose 8.0 µg/ml
# [9] = target: T1, Multidrug efflux pump subunit AcrB (Escherichia coli (strain K12)); test: Inhibition of AcrB in Escherichia coli BW25113 assessed as potentiation of rifampicin induced antibacterial activity by measuring rifampicin MIC at 16 ug/ml measured after 18 hrs by checkerboard titration method (reference value: 16 ug/ml); conditions: dose 16.0 µg/ml
# [10] = target: T1, Multidrug efflux pump subunit AcrB (Escherichia coli (strain K12)); test: Inhibition of AcrB in Escherichia coli BW25113 assessed as potentiation of rifampicin induced antibacterial activity by measuring rifampicin MIC at 8 ug/ml measured after 18 hrs by checkerboard titration method (reference value: 16 ug/ml); conditions: dose 8.0 µg/ml
# [11] = target: T1, Multidrug efflux pump subunit AcrB (Escherichia coli (strain K12)); test: Inhibition of AcrB in Escherichia coli BW25113 assessed as potentiation of chloramphenicol induced antibacterial activity by measuring chloramphenicol MIC at 8 ug/ml measured after 18 hrs by checkerboard titration method (reference value: 8 ug/ml); conditions: dose 8.0 µg/ml
# [12] = target: T1, Multidrug efflux pump subunit AcrB (Escherichia coli (strain K12)); test: Inhibition of AcrB in Escherichia coli BW25113 assessed as reduction in glucose-induced nile red efflux at 50 to 100 uM preincubated for 15 mins followed by nile red addition and incubated for 3 hrs in shaker in presence of CCCP by fluorimetric analysis; conditions: dose 50-100 µM, time 195.0 min
# How it was run: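 Whole-cell efflux: wild-type and ΔAcrB cells preloaded with Nile Red, with or without compound, before fluorescence readings. Efflux triggered at 100 s with 0.2% glucose and followed by fluorometry. The ΔAcrB strain marks maximal accumulation. Triplicate experiments with different cell batches.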
# [13] = target: T1, Multidrug efflux pump subunit AcrB (Escherichia coli (strain K12)); test: Inhibition of AcrB in Escherichia coli BW25113 assessed as potentiation of tetraphenylphosphonium induced antibacterial activity by measuring tetraphenylphosphonium MIC at 256 ug/ml measured after 18 hrs by checkerboard titration method (reference value: 1024 ug/ml); conditions: dose 256.0 µg/ml
# [14] = target: T1, Multidrug efflux pump subunit AcrB (Escherichia coli (strain K12)); test: Inhibition of AcrB in Escherichia coli BW25113 assessed as potentiation of levofloxacin induced antibacterial activity by measuring levofloxacin MIC at 256 ug/ml measured after 18 hrs by checkerboard titration method (reference value: 0.06 ug/ml); conditions: dose 256.0 µg/ml
# [15] = target: T1, Multidrug efflux pump subunit AcrB (Escherichia coli (strain K12)); test: Inhibition of AcrB in Escherichia coli BW25113 assessed as potentiation of erythromycin induced antibacterial activity by measuring erythromycin MIC at 256 ug/ml measured after 18 hrs by checkerboard titration method (reference value: 64 ug/ml); conditions: dose 256.0 µg/ml
# [16] = target: T1, Multidrug efflux pump subunit AcrB (Escherichia coli (strain K12)); test: Inhibition of AcrB in Escherichia coli BW25113 assessed as potentiation of chloramphenicol induced antibacterial activity by measuring chloramphenicol MIC at 256 ug/ml measured after 18 hrs by checkerboard titration method (reference value: 8 ug/ml); conditions: dose 256.0 µg/ml
Structure (SMILES),MIC [1] [µg/mL],MIC [2] [µg/mL],MIC [3] [µg/mL],MIC [4] [µg/mL],MIC [5] [µg/mL],MIC [6] [µg/mL],MIC [7] [µg/mL],MIC [8] [µg/mL],MIC [9] [µg/mL],MIC [10] [µg/mL],MIC [11] [µg/mL],inhibition [12],MIC [13] [µg/mL],MIC [14] [µg/mL],MIC [15] [µg/mL],MIC [16] [µg/mL]
Oc1ccc(CCCCc2ccccc2O)cc1O,64,–,64,512,4,0.06,4,–,16,–,–,–,512,0.06,32,4
Nc1ccccc1C(=O)NCCc1ccc(O)c(O)c1,64,0.06,64,1020,4,0.06,8,1020,16,16,8,–,–,–,–,–
C[C@H](Cc1ccc(O)c(O)c1)[C@@H](C)Cc1ccc(O)c(O)c1 [MASOPROCOL],64,–,–,–,8,0.06,8,–,–,–,–,Active,64,0.03,32,2
O=C(NCCc1ccc(O)c(O)c1)c1ccc(Br)cc1,64,0.06,64,1020,8,0.06,8,1020,16,16,8,–,–,–,–,–
Oc1ccc(CCCCc2ccc(Cl)cc2)cc1O,64,–,64,1020,16,0.06,16,–,16,–,–,Active,512,0.06,64,16
O=C(NCCc1ccc(O)c(O)c1)c1ccccc1O,64,0.06,64,1020,8,0.03,8,1020,16,16,8,–,–,–,–,–
Oc1ccc(CCCCCCCc2ccc(O)c(O)c2)cc1O,64,–,64,1020,8,0.06,8,–,16,–,–,–,512,0.06,64,8
Oc1ccc(CCCCCCc2ccc(O)c(O)c2)cc1O,64,–,64,–,8,0.06,8,–,16,–,–,Active,512,0.06,64,8
Oc1ccc(CCCCCc2ccc(O)c(O)c2)cc1O,64,–,64,1020,8,0.06,8,–,16,–,–,–,32,0.06,64,8
Oc1ccc(CCCCc2ccc(O)c(O)c2)cc1O,64,–,64,1020,8,0.06,8,–,16,–,–,–,512,0.06,32,4
O=C(NCCc1ccc(O)c(O)c1)c1ccc(C(F)(F)F)cc1,64,0.06,64,1020,8,0.06,8,1020,16,16,8,–,–,–,–,–

# Stronger by MIC [1], values ahead:
MIC [1] [µg/mL],MIC [2] [µg/mL],MIC [3] [µg/mL],MIC [4] [µg/mL],MIC [5] [µg/mL],MIC [6] [µg/mL],MIC [7] [µg/mL],MIC [8] [µg/mL],MIC [9] [µg/mL],MIC [10] [µg/mL],MIC [11] [µg/mL],inhibition [12],MIC [13] [µg/mL],MIC [14] [µg/mL],MIC [15] [µg/mL],MIC [16] [µg/mL],Structure (SMILES)
32,0.06,64,1020,4,0.06,4,1020,16,16,8,–,–,–,–,–,Nc1ccc(C(=O)NCCc2ccc(O)c(O)c2)cc1
32,–,64,512,8,0.06,8,–,16,–,–,Active,256,0.06,32,4,Oc1ccc(CCCCc2cc3cccc4ccc5cccc2c5c43)cc1O
32,–,64,1020,8,0.06,8,–,16,–,–,–,512,0.06,32,8,Oc1ccc(CCCc2ccc(O)c(O)c2)cc1O
16,0.06,32,1020,4,0.03,4,1020,16,16,4,–,–,–,–,–,O=C(NCCc1ccc(O)c(O)c1)c1cc(O)c(O)c(O)c1
32,–,64,512,8,0.06,8,–,16,–,–,–,256,0.06,32,1,Oc1ccc(CCCCc2cc(O)c(O)c(O)c2)cc1O
32,0.06,64,512,8,0.06,8,512,16,16,8,–,–,–,–,–,Nc1cc(N)cc(C(=O)NCCc2ccc(O)c(O)c2)c1
32,0.06,64,1020,2,0.06,4,1020,16,16,8,–,–,–,–,–,O=C(NCCc1ccc(O)c(O)c1)c1ccc(O)c(O)c1
